According to the M2OR odorant receptor database:

The molecules below were run against T1, OR8D1 (Homo sapiens) (UniProt Q8WZ84). Settings: stereoisomer not certain.
T1 sequence (whole entry): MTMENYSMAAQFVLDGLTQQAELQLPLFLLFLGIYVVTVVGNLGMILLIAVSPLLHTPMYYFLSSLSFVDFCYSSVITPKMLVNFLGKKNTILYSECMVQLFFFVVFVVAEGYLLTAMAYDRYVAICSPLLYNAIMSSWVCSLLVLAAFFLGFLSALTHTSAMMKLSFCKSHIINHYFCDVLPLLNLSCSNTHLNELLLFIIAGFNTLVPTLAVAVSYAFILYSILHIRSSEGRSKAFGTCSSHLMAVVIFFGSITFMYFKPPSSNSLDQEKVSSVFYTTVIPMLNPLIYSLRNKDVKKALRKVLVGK
How it was run: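 Each entry records the cell line, G-protein, co-transfected protein and tags used. Methods varied with the source, often transient luciferase assays in mammalian cell lines. A receptor–molecule pair is called responsive (active) if the original authors judged its signal statistically different from baseline and non-responsive (inactive) otherwise.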

SMILES	odorant receptor agonist call
CCC(C)CCC(=O)[O-] (stereo not drawn)	inactive
CCC(=O)O	inactive
C=C1CCC2(C(C)C)CC12 (stereo not drawn)	inactive
OCC=Cc1ccccc1	inactive
COC(=O)C(C)C	inactive
Cc1occc(=O)c1O	inactive
CCCCCC=O	inactive
C=CC(=O)CC=CCC	inactive
COC1=C(C)OC(C)C1=O (stereo not drawn)	inactive
Cc1cccc(C)c1O	inactive
CC(=O)c1cnccn1	inactive
CCOC(=O)C(C)C	inactive
CCCCCCCC1CCCC(=O)O1 (stereo not drawn)	inactive
CCCCC(=O)OCC	inactive
CCCCCCCC(C)=O	inactive
CCOC(=O)c1ccccc1	inactive
CCCC1CCCC(=O)O1 (stereo not drawn)	inactive
CCc1ncc(C)nc1CC	inactive
CC1=CCC2CC1C2(C)C (stereo not drawn)	inactive

SMILES	odorant receptor agonist call
CCCCCC=CCCC=O	inactive
CC(C)(S)CCOC=O	inactive
CCCCCCCCCC(=O)OCC	inactive
CCC=O	inactive
C=Cc1ccc(O)c(OC)c1	inactive
CCC=CCCC=CC=O	inactive
CCCCCC=CC=CC=O	inactive
CC=Cc1ccc(OC)cc1	inactive
Cc1ccc(C(C)C)cc1	inactive
OCCc1ccccc1	inactive
CCC(C)c1nccnc1OC (stereo not drawn)	inactive
CCCC(=O)OCC	inactive
CCCCC1OC(=O)CC1C (stereo not drawn)	inactive
CCCCCCCCC=CC=O	inactive
CCCCCC(C)O (stereo not drawn)	inactive
CCCCC(C)CCC(=O)O (stereo not drawn)	inactive
CCCCCCC(=O)[O-].[H+]	inactive
CC(C)=CCCC(C)=CCO	inactive
Cc1cccc(O)c1	inactive
